For series [1], the target named is T1, Scavenger receptor class B member 1 (Mus musculus, UniProt Q61009).
T1 sequence (Q61009 whole entry): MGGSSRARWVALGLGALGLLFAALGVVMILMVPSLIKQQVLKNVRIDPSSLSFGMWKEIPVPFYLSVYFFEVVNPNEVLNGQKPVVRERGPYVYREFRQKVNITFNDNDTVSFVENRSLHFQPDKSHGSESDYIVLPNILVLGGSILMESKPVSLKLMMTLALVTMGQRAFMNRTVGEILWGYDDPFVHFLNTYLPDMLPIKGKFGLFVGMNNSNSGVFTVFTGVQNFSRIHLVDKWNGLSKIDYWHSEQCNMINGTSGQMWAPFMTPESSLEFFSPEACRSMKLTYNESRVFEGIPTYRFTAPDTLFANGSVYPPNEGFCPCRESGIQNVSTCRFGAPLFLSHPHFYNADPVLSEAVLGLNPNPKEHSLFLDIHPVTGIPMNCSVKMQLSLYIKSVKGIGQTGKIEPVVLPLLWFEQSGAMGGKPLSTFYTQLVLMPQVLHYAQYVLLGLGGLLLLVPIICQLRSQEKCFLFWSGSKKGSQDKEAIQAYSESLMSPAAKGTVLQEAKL
The series is described as follows: Inhibition of mouse SR-BI isoform 1 expressed in CHO cells assessed as reduction in transfer of fluorescent lipid DiI from human HDL particles into cells by fluorescence assay. Type of series: cell-based. In a few lines:
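ldlA[mSR-BI] cells (CHO, lacking LDL receptor, overexpressing mouse SR-BI), 10,000 per well, plated overnight in F12K/5% FCS. Medium swapped to Ham's F12/0.5% fatty acid-free BSA/25 mM HEPES pH 7.4 with DiI-HDL at 10 μg protein/ml final. Compound pinned in, 3 h at 37 °C, then two PBS (+Ca/Mg) washes. Bottom-read fluorescence; normalized to DMSO and 1 μM BLT-1.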

Series [2] concerns the target T1, Scavenger receptor class B member 1. The series is described as follows: Inhibition of mouse SR-BI isoform 1 expressed in CHO cells assessed as increase in binding of Alexa-488-labeled HDL particles to cells. Type of series: cell-based. The procedure, abridged: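 ldlA[mSR-BI] cells (LDL receptor-deficient CHO overexpressing mouse SR-BI), 10,000/well in Ham's F12K/5% FCS, grown overnight. Medium swapped for Ham's F12/0.5% fatty acid-free BSA/25 mM HEPES pH 7.4 containing 10 ug/mL Alexa 488-HDL (dye bound covalently to apolipoprotein). Compounds pinned in, 1 uM BLT-1 as positive control, 3 h at 37°C. Cells washed twice with PBS (+Ca/Mg), bottom-read fluorescence, normalised to DMSO and BLT-1 wells.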

The subject of series [3] is CHO. The series is described as follows: Inhibition of general receptor-mediated endocytosis in SR-BI isoform 1 expressing CHO cells assessed as effect on endocytosis of Alexa-594-labeled transferrin up to 35 uM. Format: functional, cell-based. The note with it: Cricetulus griseus.
Series [4] is described as follows: Aqueous solubility in PBS buffer with 1% DMSO at 100 uM incubated for 24 hrs by UPLC-MS method. Type of series: physicochemical. The procedure, abridged:
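Duplicate samples at 100 μM in PBS pH 7.4 with 1% DMSO, plus matching samples in 100% DMSO. Shaken 250 rpm for 24 h at room temperature. Quantified by UPLC-MS with SIR detection on a single quadrupole; PBS response fitted to a two-point calibration made from the DMSO samples.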

The nature of series [5]: Stability in human plasma assessed as compound remaining at 5 uM after 5 hrs at 37 degC by UPLC-MS method. Format: ADME, cell-free. The note with it: read-out: Stability. In a few lines:
(§1)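 Plasma (human or mouse) diluted 50/50 with PBS pH 7.4, compound at 5 μM (0.95% acetonitrile, 0.05% DMSO). Run in duplicate, shaken 250 rpm at 37 °C. Sampled at 0 and 5 h; analysed by UPLC-MS with SIR detection.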

Series [6] can be described thus: Stability in mouse liver microsomes assessed as compound remaining at 1 uM in presence of NADPH at 37 degC after 1 hr by UHPLC-MS method. Type of series: ADME. The note with it: read-out: Stability. In a few lines:
(§2)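 Liver microsomes (human or mouse) in PBS pH 7.4, final 1 μM compound, 0.3 mg/mL microsomes, 0.5 mM NADPH, 1% DMSO. Run in duplicate at 37 °C with 250 rpm shaking. Sampled at 0 and 1 h.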

The nature of series [7]: Stability in human liver microsomes assessed as compound remaining at 1 uM in presence of NADPH at 37 degC after 1 hr by UHPLC-MS method. Type of series: ADME. The settings on record: read-out: Stability. In a few lines: as §2
For orientation: Liver microsomes are vesicles of endoplasmic reticulum, rich in cytochrome P450 enzymes.

Series [8] can be described thus: Stability in mouse plasma assessed as compound remaining at 5 uM after 5 hrs at 37 degC by UPLC-MS method. The note with it: read-out: Stability. Format: ADME, cell-free. The procedure, abridged: as §1
In series [9] the test system is CHO. Put plainly: Cytotoxicity against CHO cells after 24 hrs. Type of series: cell-based, Cricetulus griseus. The settings on record: chinese hamster.

≈ marks a conversion by molar mass, not a printed value. Calls of active or inactive are those of the source. The calls are words filed in the database; no cut-off is given here. Bounds are passed on as bounds.

Experimental findings from ChEMBL document CHEMBL3425510, “Discovery of bisamide-heterocycles as inhibitors of scavenger receptor BI (SR-BI)-mediated lipid uptake” (Bioorg Med Chem Lett, 2015) are described below.

Turning to `CC(C(=O)NC1CCCC1)N(C(=O)Cn1nnc(-c2ccc3c(c2)OC(F)(F)O3)n1)C1CCCCC1` (stereo not drawn), the concentration for half-maximal inhibition (IC50) (usually the midpoint of a concentration-inhibition curve) in series [1] came to 230 nM.
In the case of `COc1ccc(-c2cc(CC(=O)N(C3CCCCC3)C(C)C(=O)NC3CCCC3)no2)cc1OC` (stereo not drawn), in series [1], the IC50 turned out to be 23 nM.
`CC(C(=O)NC1CCCC1)N(C(=O)Cn1nnc(-c2ccc(F)cc2)n1)C1CCCCC1` (stereo not drawn): in series [1], the concentration for half-maximal inhibition (IC50) turned out to be 130 nM.
With `COc1ccc(-c2nnn(CC(=O)N(C)C(C)C(=O)NC3CCCC3)n2)cc1OC` (stereo not drawn), the half-maximal inhibitory concentration (IC50) in series [1] was 19000 nM.
The same measure, in the same setting: as for `COc1ccc(-c2nc(CC(=O)N(C3CCCCC3)C(C)C(=O)NC3CCCC3)co2)cc1OC` (stereo not drawn), the figure is 130 nM; as for `COc1ccc(-c2nc(CC(=O)N(C3CCCCC3)C(C)C(=O)NC3CCCC3)cs2)cc1OC` (stereo not drawn), 6300 nM.
Take `COc1ccc(-c2nnn(CC(=O)N(C3CCCC3)C(C)C(=O)NC3CCCC3)n2)cc1OC` (stereo not drawn): the IC50 in series [1] is 110 nM.
As to `COc1ccc(-c2nnn(CC(=O)N(C3CCCCC3)C(C)C(=O)N3CCCCC3)n2)cc1OC` (stereo not drawn), the 50% inhibitory concentration (IC50) in series [1] was 7100 nM.
The same measure, in the same setting: as for `COc1cccc(-c2nnn(CC(=O)N(C3CCCCC3)C(C)C(=O)NC3CCCC3)n2)c1` (stereo not drawn), the figure is 180 nM; as for `Cc1ccc(-c2nnn(CC(=O)N(C3CCCCC3)C(C)C(=O)NC3CCCC3)n2)cc1` (stereo not drawn), 490 nM; as for `COc1ccc(-c2nnn(CC(=O)N(C3CCCCC3)C(C(=O)NC3CCCC3)C(C)C)n2)cc1OC` (stereo not drawn), > 25000 nM.
Take `O=C(CN(C(=O)Cn1nnc(-c2ccc3c(c2)OCO3)n1)C1CCCCC1)NC1CCCC1`: the half-maximal inhibitory concentration (IC50) in [1] was found to be 26 nM.
Turning to `COc1ccc(-c2nnn(CC(=O)N(C3CCCCC3)C(C)C(=O)NC3CC3)n2)cc1OC` (stereo not drawn), in [1], the IC50 came out at 420 nM.
Still for that read-out and setting: the same measure for `COc1ccc(-c2nnn(CC(=O)N(C3CCN(C)CC3)C(C)C(=O)NC3CCCC3)n2)cc1OC` (stereo not drawn): > 25000 nM; for `CC(C(=O)NC1CCCC1)N(C(=O)Cn1nnc(-c2ccccc2F)n1)C1CCCCC1` (stereo not drawn): 620 nM; for `COc1ccc(-c2nnn(CC(=O)N(C3CCCCC3)C(C)C(=O)N(C)C3CCCC3)n2)cc1OC` (stereo not drawn): 1600 nM.
Still for that read-out and setting: as for `COc1ccc(-c2nnn(CC(=O)N(CC3CCCCC3)C(C)C(=O)NC3CCCC3)n2)cc1OC` (stereo not drawn), the figure is 1600 nM.
`C[C@H](C(=O)NC1CCCC1)N(C(=O)Cn1nnc(-c2ccc3c(c2)OCO3)n1)C1CCCCC1`: the concentration for a half-maximal effect (EC50) (commonly the concentration at which the effect is half-maximal) in series [2] was found to be 270 nM. Moreover, in series [3], the inhibition result was “inactive”. For the same compound, in series [4], the solubility (kinetic) (in general, solubility judged after dilution from a stock solution rather than from solid) at 24 h, 100 µM came out at 28 µM (≈ 13.1 µg/mL). In addition, the remaining at 5 h, 5 µM in series [5] and in series [8] was > 99% in each case. The remaining at 1 h, 1 µM in [6] and in series [7] was < 1% each time. Moreover, the 50% inhibitory concentration (IC50) in series [1] is 17 nM.
With `COCC(=O)N1CCc2cc(-c3csc(NC(=O)c4cc(OC)cc(OC)c4)n3)ccc21`, the solubility (kinetic) at 24 h, 100 µM in series [4] was 0.57 µM (≈ 0.259 µg/mL).
As for `CC(C(=O)NC1CCCC1)N(C(=O)Cn1nnc(-c2cccc(F)c2)n1)C1CCCCC1` (stereo not drawn), in [1], the IC50 amounted to 380 nM.
On the same count and under the same terms, as for `CC(C(=O)NC1CCCC1)N(C(=O)Cn1nnc(-c2ccc(Cl)cc2)n1)C1CCCCC1` (stereo not drawn), the figure is 170 nM; as for `COc1ccc(-c2nnn(CC(=O)N(C3CCCCC3)C(C)C(=O)NC3CCCCC3)n2)cc1OC` (stereo not drawn), 200 nM.
Still for that read-out and setting: as for `COc1ccc(-c2nnn(CC(=O)N(C3CCCCC3)C(C)(C)C(=O)NC3CCCC3)n2)cc1OC`, the figure is 19000 nM.
As for `CC(C(=O)NC1CCCC1)N(C(=O)Cn1nnc(-c2ccc3c(c2)OCO3)n1)C1CCOCC1` (stereo not drawn), in series [1], the IC50 was determined as 840 nM.
Regarding `COc1ccc(-c2nnn(CC(=O)N(C3CCCCC3)C(C)C(=O)NC(C)C)n2)cc1OC` (stereo not drawn), the IC50 in series [1] stood at 810 nM.
Regarding `COc1ccc(-c2nnn(CC(=O)N(C3CC3)C(C)C(=O)NC3CCCC3)n2)cc1OC` (stereo not drawn), in [1], the IC50 stood at 7500 nM.
Same read-out and setting: as for `CC(C(=O)NC1CCCC1)N(C(=O)Cc1ccccc1)C1CCCCC1` (stereo not drawn), the figure is 37000 nM; as for `CC(C(=O)NC1CCCC1)N(C(=O)Cn1nnc(-c2ccc3c(c2)OCO3)n1)C1CCCCC1` (stereo not drawn), 27 nM.
In the case of `CC(C(=O)NC1CCCC1)N(C(=O)Cn1nnc(-c2ccccc2)n1)C1CCCCC1` (stereo not drawn), the IC50 in series [1] is 370 nM.
As for `COc1ccc(-c2nnn(CC(=O)N(C3CCCCC3)C(C)C(=O)NC3CCCC3)n2)cc1OC` (stereo not drawn), the Activity entry in [9] is recorded as “Non-toxic”. The compound also displayed a kinetic solubility at 24 h, 100 µM in series [4] of 114 µM (≈ 55.2 µg/mL). The IC50 in series [1] is 55 nM.
Consider `CC(C(=O)NC1CCCC1)N(C(=O)Cn1nnc(-c2ccc(Cl)c(Cl)c2)n1)C1CCCCC1` (stereo not drawn), for which, in [1], the 50% inhibitory concentration (IC50) turned out to be 180 nM.
The same measure, in the same setting: as for `COc1ccccc1-c1nnn(CC(=O)N(C2CCCCC2)C(C)C(=O)NC2CCCC2)n1` (stereo not drawn), the figure is > 25000 nM.
On the same count and under the same terms, as for `COc1ccc(-c2nnn(CC(=O)N(C3CCCCC3)C(C)C(=O)NC(C)(C)C)n2)cc1OC` (stereo not drawn), the figure is 17000 nM.
On to `CC(C(=O)NC1CCCC1)N(C(=O)Cn1nnc(-c2ccccc2Cl)n1)C1CCCCC1` (stereo not drawn), for which the concentration for half-maximal inhibition (IC50) in series [1] turned out to be 3800 nM.
